Experimental data published in ChEMBL document CHEMBL1154876, “Synthesis and antimicrobial studies on novel sulfonamides containing 4-azidomethyl coumarin” (2010).
Converted amounts (≈) assume the structure as drawn.

Experiments:
Assay type in all cases: functional
[1] = system: Candida albicans; assay: Antifungal activity against Candida albicans after 48 to 72 hrs by broth microdilution method
Summary of the method: (§1)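 Test compounds were prepared as 10 mg/ml DMSO stocks and serially diluted twofold in Sabouraud's dextrose broth over 500, 250, 125, 62.5, 31.25, 16, 8, 4, 2 and 1, alongside fluconazole as reference. Plates were inoculated with 1–5 × 10⁴ cfu/ml and held at 25 °C for 48–72 h. The MIC was the lowest concentration showing no visible growth.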

[2] = system: Staphylococcus aureus; assay: Antibacterial activity against Staphylococcus aureus MTCC 3160 after 18 hrs by broth microdilution method; details: MTCC 3160, 18 h
[3] = system: Penicillium chrysogenum; assay: Antifungal activity against Penicillium chrysogenum after 48 to 72 hrs by broth microdilution method; summary of the method: as §1
[4] = system: Fusarium oxysporum; assay: Antifungal activity against Fusarium oxysporum after 48 to 72 hrs by broth microdilution method; summary of the method: as §1
[5] = system: Bacillus subtilis; assay: Antibacterial activity against Bacillus subtilis MTCC 297 after 18 hrs by broth microdilution method; details: MTCC 297, 18 h
[6] = system: Aspergillus niger; assay: Antifungal activity against Aspergillus niger after 48 to 72 hrs by broth microdilution method; summary of the method: as §1
[7] = system: Enterococcus faecalis; assay: Antibacterial activity against Streptococcus faecalis MTCC 3382 after 18 hrs by broth microdilution method; details: MTCC 3382, 18 h
[8] = system: Pseudomonas aeruginosa; assay: Antibacterial activity against Pseudomonas aeruginosa MTCC 1034 after 18 hrs by broth microdilution method; details: MTCC 1034, 18 h
[9] = system: Klebsiella pneumoniae; assay: Antibacterial activity against Klebsiella pneumoniae MTCC 3384 after 18 hrs by broth microdilution method; details: MTCC 3384, 18 h
[10] = system: Escherichia coli; assay: Antibacterial activity against Escherichia coli MTCC 1089 after 18 hrs by broth microdilution method; details: MTCC 1089, 18 h
[11] = system: Aspergillus fumigatus; assay: Antifungal activity against Aspergillus fumigatus after 48 to 72 hrs by broth microdilution method; summary of the method: as §1
[12] = system: Mucor; assay: Antifungal activity against Mucor fuscus after 48 to 72 hrs by broth micro dilution method; summary of the method: as §1

Row | SMILES | MIC [1] | MIC [2] | MIC [3] | MIC [4] | MIC [5] | MIC [6] | MIC [7] | MIC [8] | MIC [9] | MIC [10] | MIC [11] | MIC [12]
1 | Cc1cc2oc(=O)cc(CN=[N+]=[N-])c2cc1S(=O)(=O)Nc1ccc(Cl)cc1[N+](=O)[O-] | 16 µg/mL (≈ 35.6 µM) | 4 µg/mL (≈ 8.89 µM) | 125 µg/mL (≈ 278 µM) | 1 µg/mL (≈ 2.22 µM) | 250 µg/mL (≈ 556 µM) | 62.5 µg/mL (≈ 139 µM) | 4 µg/mL (≈ 8.89 µM) | 8 µg/mL (≈ 17.8 µM) | 16 µg/mL (≈ 35.6 µM) | > 500 µg/mL | > 500 µg/mL | 8 µg/mL (≈ 17.8 µM)
2 | Cc1cc2oc(=O)cc(CN=[N+]=[N-])c2cc1S(=O)(=O)Nc1cccc2ccccc12 | 8 µg/mL (≈ 19 µM) | 16 µg/mL (≈ 38.1 µM) | 16 µg/mL (≈ 38.1 µM) | 1 µg/mL (≈ 2.38 µM) | > 500 µg/mL | 1 µg/mL (≈ 2.38 µM) | 2 µg/mL (≈ 4.76 µM) | 8 µg/mL (≈ 19 µM) | 1 µg/mL (≈ 2.38 µM) | > 500 µg/mL | 2 µg/mL (≈ 4.76 µM) | 31.2 µg/mL (≈ 74.3 µM)
3 | Cc1ccc(NS(=O)(=O)c2cc3c(CN=[N+]=[N-])cc(=O)oc3cc2C)c([N+](=O)[O-])c1 | 16 µg/mL (≈ 37.3 µM) | 16 µg/mL (≈ 37.3 µM) | 31.2 µg/mL (≈ 72.8 µM) | 1 µg/mL (≈ 2.33 µM) | 250 µg/mL (≈ 582 µM) | 31.2 µg/mL (≈ 72.8 µM) | 1 µg/mL (≈ 2.33 µM) | 16 µg/mL (≈ 37.3 µM) | 4 µg/mL (≈ 9.32 µM) | 250 µg/mL (≈ 582 µM) | 125 µg/mL (≈ 291 µM) | 62.5 µg/mL (≈ 146 µM)
4 | Cc1cc([N+](=O)[O-])ccc1NS(=O)(=O)c1cc2c(CN=[N+]=[N-])cc(=O)oc2cc1C | 16 µg/mL (≈ 37.3 µM) | 16 µg/mL (≈ 37.3 µM) | 2 µg/mL (≈ 4.66 µM) | 2 µg/mL (≈ 4.66 µM) | 4 µg/mL (≈ 9.32 µM) | 4 µg/mL (≈ 9.32 µM) | 4 µg/mL (≈ 9.32 µM) | 125 µg/mL (≈ 291 µM) | 31.2 µg/mL (≈ 72.8 µM) | 125 µg/mL (≈ 291 µM) | 8 µg/mL (≈ 18.6 µM) | 2 µg/mL (≈ 4.66 µM)
